Article PMC5064183 (Annals of Dermatology, 2016)

Key:
[1] = tested on: B16F10 mouse melanoma cells; assay: Melanin content assay in B16F10 cells; format: cell-based; conditions: αMSH (10 nM) induced B16F10 melanoma cells (Fig. 6A)
Summary of the method: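 B16F10 cells grown in DMEM with 10% FBS and 1% penicillin/streptomycin at 37℃, 5% CO2, under αMSH (10 nM) stimulation. Seeded in 12-well plates for 24 h, refed and held 48 h in triplicate cultures, then trypsinised. Washed twice in PBS, lysed in 1 N NaOH/10% DMSO at 80℃ for 1 h; absorbance 405 nm versus untreated cells. Mean±SD; unpaired t-test.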

[2] = tested on: Melan-a mouse melanocytes; assay: Melanin content assay in Melan-a cells; format: cell-based; conditions: αMSH (10 nM) induced Melan-a cells (Fig. 6B)
Summary of the method: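 Immortal non-tumorigenic mouse melanocytes kept in RPMI 1640 with 10% FBS, 1% penicillin/streptomycin and 200 nM TPA at 37℃, 10% CO2, subcultured every 4th day. Melanin content measured under αMSH (10 nM) stimulation and expressed as % of untreated control alongside MTT viability. Mean±SD; unpaired t-test.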

[3] = tested on: Mushroom tyrosinase (EC 1.14.18.1); assay: In vitro mushroom tyrosinase assay; format: biochemical
Summary of the method: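 Mushroom tyrosinase (EC 1.14.18.1), enzyme stock 1,100 units/ml (0.516 mg/ml) in 0.1 M phosphate buffer, mixed with phosphate buffer, test compound or reference inhibitor, and 5 mM L-dopa solution. Incubated 10 min at 37℃; dopachrome read at 475 nm. % inhibition = (ΔAcontrol−ΔAsample)/ΔAcontrol×100; IC50 = concentration giving 50% inhibition. Triplicate wells; experiments run at least three times; mean±SD, unpaired t-test.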

OC[C@H]1O[C@@H](Oc2ccc(O)cc2)[C@H](O)[C@@H](O)[C@@H]1O [Arbutin, hydroquinone-beta-D-glucopyranoside]
effect on melanin content (in words) [1]: inhibited melanin content | effect on melanin content (in words) [2]: inhibited melanin content

KA-CDPGYIGSR [KA-CR9]
dose dependence of mushroom tyrosinase inhibition ([3]; 5, 10, 20, 40, and 80 µM (Fig. 4, 5)): dose-dependent inhibition | maximum inhibitory effect of tyrosinase activity ([3]; in vitro tyrosinase screening, as restated in the discussion): 84%
